Results reported in ChEMBL document CHEMBL1158804, “Lupane triterpenoids from Maytenus species” (J Nat Prod, 2005).
Values after ≈ are worked out from the molar mass of the structure shown. Active and inactive are the calls of the source. The rule behind the calls is not given here.

Key:
Bacillus subtilis [1] = assay: Antibacterial activity against Bacillus subtilis CECT 39 by broth microdilution method; type: functional
How it was run: (§1)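 Compounds are dissolved in DMSO. The minimal inhibitory concentration is estimated by broth microdilution.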

Bacillus cereus [2] = assay: Antibacterial activity against Bacillus cereus CECT 496 by broth microdilution method; type: functional; how it was run: as §1
Bacillus pumilus [3] = assay: Antibacterial activity against Bacillus pumilus CECT 29 by broth microdilution method; type: functional; how it was run: as §1
HeLa = assay: Cytotoxicity against human HeLa cells after 48 hrs by MTT assay; type: functional, cell-based
How it was run: (§2)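 Monolayers are cultured in DMEM with 5% fetal calf serum and 1% penicillin-streptomycin at 37 °C, 5% CO2 and 90% humidity. Exponentially growing cells (2 × 10^4 cells/well) are exposed to a range of compound concentrations for 48 h at 37 °C. Viability is read by colorimetric MTT reduction.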

HEp-2 = assay: Cytotoxicity against human Hep2 cells after 48 hrs by MTT assay; type: functional, cell-based; details: HEp-2, 48 h; how it was run: as §2
Vero = assay: Cytotoxicity against african green monkey Vero cells after 48 hrs by MTT assay; type: cell-based; details: Chlorocebus sabaeus; how it was run: as §2
Staphylococcus aureus = assay: Antibacterial activity against Staphylococcus aureus ATCC 6538 up to 40 ug/mL by broth microdilution method; type: functional, organism-based; how it was run: as §1
[4] = test system: Staphylococcus epidermidis; assay: Antibacterial activity against Staphylococcus epidermidis CECT 232 up to 40 ug/mL by broth microdilution method; type: functional, organism-based; how it was run: as §1
[5] = test system: Staphylococcus saprophyticus; assay: Antibacterial activity against Staphylococcus saprophyticus CECT 235 up to 40 ug/mL by broth microdilution method; type: functional, organism-based; how it was run: as §1
Enterococcus faecalis = assay: Antibacterial activity against Enterococcus faecalis CECT 795 up to 40 ug/mL by broth microdilution method; type: functional, organism-based; how it was run: as §1
Bacillus subtilis [6] = assay: Antibacterial activity against Bacillus subtilis CECT 39 up to 40 ug/mL by broth microdilution method; type: functional, organism-based; how it was run: as §1
Bacillus cereus [7] = assay: Antibacterial activity against Bacillus cereus CECT 496 up to 40 ug/mL by broth microdilution method; type: functional, organism-based; how it was run: as §1
Bacillus pumilus [8] = assay: Antibacterial activity against Bacillus pumilus CECT 29 up to 40 ug/mL by broth microdilution method; type: functional, organism-based; how it was run: as §1
Priestia megaterium = assay: Antibacterial activity against Bacillus megaterium CECT 44 up to 40 ug/mL by broth microdilution method; type: functional, organism-based; how it was run: as §1
[9] = test system: Mycolicibacterium smegmatis; assay: Antibacterial activity against Mycobacterium smegmatis CECT 3032 up to 40 ug/mL by broth microdilution method; type: functional, organism-based; how it was run: as §1
Escherichia coli = assay: Antibacterial activity against Escherichia coli CECT 99 up to 40 ug/mL by broth microdilution method; type: functional, organism-based; how it was run: as §1
Proteus mirabilis = assay: Antibacterial activity against Proteus mirabilis CECT170 up to 40 ug/mL by broth microdilution method; type: functional, organism-based; how it was run: as §1
Salmonella = assay: Antibacterial activity against Salmonella sp. CECT 456 up to 40 ug/mL by broth microdilution method; type: functional, organism-based; how it was run: as §1
Pseudomonas aeruginosa = assay: Antibacterial activity against Pseudomonas aeruginosa AK 958 up to 40 ug/mL by broth microdilution method; type: functional, organism-based; how it was run: as §1
Candida albicans = assay: Antifungal activity against Candida albicans UBC1 up to 40 ug/mL by broth microdilution method; type: functional, organism-based
How it was run: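 The yeast is grown on Sabouraud agar at 37 °C. Compounds are dissolved in DMSO, and the minimal inhibitory concentration is estimated by broth microdilution.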

Row | SMILES | MIC (Bacillus subtilis [1]) [µg/mL] | MIC (Bacillus cereus [2]) [µg/mL] | MIC (Bacillus pumilus [3]) [µg/mL] | IC50 (HeLa) [µg/mL] | IC50 (HEp-2) [µg/mL] | IC50 (Vero) [µg/mL] | Activity (Staphylococcus aureus) | Activity [4] | Activity [5] | Activity (Enterococcus faecalis) | Activity (Bacillus subtilis [6]) | Activity (Bacillus cereus [7]) | Activity (Bacillus pumilus [8]) | Activity (Priestia megaterium) | Activity [9] | Activity (Escherichia coli) | Activity (Proteus mirabilis) | Activity (Salmonella) | Activity (Pseudomonas aeruginosa) | Activity (Candida albicans)
1 | C=C(C)[C@@H]1CC[C@]2(C(=O)O)CC[C@]3(C)[C@@H](CC[C@@H]4[C@@]5(C)CCC(=O)C(C)(C)[C@@H]5[C@H](O)C[C@]43C)[C@@H]12 | 35 (≈ 74.4 µM) | 25 (≈ 53.1 µM) | 20 (≈ 42.5 µM) | > 10 | > 10 | > 10 | – | – | – | – | – | – | – | – | – | – | – | – | – | –
2 | CC(=O)[C@@H]1CC[C@]2(CO)CC[C@]3(C)[C@@H](CC[C@@H]4[C@@]5(C)CC[C@H](O)C(C)(C)[C@@H]5CC[C@]43C)[C@@H]12 [MESSAGENIN] | – | – | – | > 10 | > 10 | > 10 | inactive | inactive | inactive | inactive | inactive | inactive | inactive | inactive | inactive | inactive | inactive | inactive | inactive | inactive
3 | C=C(C)[C@@H]1CC[C@]2(C)CC[C@]3(C)[C@@H](C[C@@H](O)[C@@H]4[C@@]5(C)[C@H](O)C[C@H](O)C(C)(C)[C@@H]5CC[C@]43C)[C@@H]12 [NEPETICIN] | – | – | – | < 10 | < 10 | < 10 | inactive | inactive | inactive | inactive | inactive | inactive | inactive | inactive | inactive | inactive | inactive | inactive | inactive | inactive
4 | C=C(C)[C@@H]1CC[C@@]2(C)[C@H]1[C@@H]1CC[C@@H]3[C@@]4(C)CCC(=O)C(C)(C)[C@@H]4[C@H](O)C[C@@]3(C)[C@]1(C)C[C@@H]2O [RESINONE] | – | – | – | > 10 | > 10 | > 10 | inactive | inactive | inactive | inactive | inactive | inactive | inactive | inactive | inactive | inactive | inactive | inactive | inactive | inactive
5 | C=C(C)[C@@H]1CC[C@]2(C)CC[C@]3(C)[C@@H](C[C@@H](O)[C@@H]4[C@@]5(C)CCC(=O)C(C)(C)[C@@H]5CC[C@]43C)[C@@H]12 [RIGIDENOL] | – | – | – | > 10 | > 10 | > 10 | inactive | inactive | inactive | inactive | inactive | inactive | inactive | inactive | inactive | inactive | inactive | inactive | inactive | inactive
